Laboratory results as given in ChEMBL document CHEMBL3997837, “Potent covalent inhibitors of bacterial urease identified by activity-reactivity profiling” (Bioorg Med Chem Lett, 2017).
pIC50, pKi: −log10 of the molar value. Activity calls are given as the source filed them. No cut-off for these calls is given here.

What was measured:
[1] = Inhibition of Sporosarcina pasteurii CCM 2056 urease assessed as reduction in ammonia production using urea as substrate measured for 120 mins by phenol-hypochlorite method; conditions: read-out: Ki
Sporosarcina pasteurii [2] = experiment: Time-dependent Sporosarcina pasteurii CCM 2056 urease assessed as reduction in ammonia production using urea as substrate by phenol-hypochlorite method
Sporosarcina pasteurii [3] = experiment: Competitive inhibition of Sporosarcina pasteurii CCM 2056 urease assessed as reduction in ammonia production preincubated with enzyme followed by addition of varying levels of urea as substrate measured for 120 mins by Lineweaver-Burk plot analysis
Sporosarcina pasteurii [4] = experiment: Reversible inhibition of Sporosarcina pasteurii CCM 2056 urease assessed as reduction in ammonia production by measuring recovery of enzyme activity at 10 times IC50 preincubated for 60 mins followed by 100-fold dilution in to PBS containing urea as substrate by Berthelot colorimetric assay relative to control; set-up: Activity: scale not given: the % may be the effect or the level left
[5] = Inhibition of Proteus mirabilis 543 urease at pH 5.5 assessed as reduction in ammonia production using urea as substrate measured after 15 mins by NaOH-hypochlorite method; conditions: read-out: IC50
Outline: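 Intact Proteus mirabilis cells were tested at pH 5.5, matching physiological urine, with 5 mM urea. Inhibitors were added without preincubation, and IC50 was determined.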

[6] = Inhibition of Proteus mirabilis 543 urease at pH 5.5 assessed as reduction in ammonia production using urea as substrate preincubated for 120 mins followed by substrate addition measured after 15 mins by NaOH-hypochlorite method; conditions: read-out: IC50
Outline: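 Intact Proteus mirabilis cells were preincubated with inhibitors in PBS for 2 h, then tested at pH 5.5, matching urine acidity, with 5 mM urea. IC50 was determined.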

[7] = Inhibition of Sporosarcina pasteurii CCM 2056 urease assessed as reduction in ammonia production by measuring initial state enzyme-inhibitor complex using urea as substrate measured for 120 mins by phenol-hypochlorite method; conditions: read-out: Ki
[8] = Inhibition of Sporosarcina pasteurii CCM 2056 urease assessed as reduction in ammonia production by measuring steady state enzyme-inhibitor complex using urea as substrate measured for 120 mins by phenol-hypochlorite method; conditions: read-out: Ki
[9] = Glutathione reactivity after 36 hrs in presence of 10 mM GSH by 1H NMR analysis
[10] = Glutathione reactivity in pH 7.4 PBS measured after 6 to 36 hrs in presence of 1.375 mmol GSH by DTNB reagent based spectrophotometric method
Outline: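 Glutathione served as a model reactive-thiol compound. Unreacted GSH was quantified spectrophotometrically by a modified Ellman method, and reaction progress was followed over time up to 36 h.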

Papain (Carica papaya) [11] = target: T1, Papain (Carica papaya) (UniProt P00784); experiment: Inhibition of Carica papaya papain at 0.1 to 0.25 mM using BzArgOEt as substrate measured for 30 mins
T1 sequence (whole entry): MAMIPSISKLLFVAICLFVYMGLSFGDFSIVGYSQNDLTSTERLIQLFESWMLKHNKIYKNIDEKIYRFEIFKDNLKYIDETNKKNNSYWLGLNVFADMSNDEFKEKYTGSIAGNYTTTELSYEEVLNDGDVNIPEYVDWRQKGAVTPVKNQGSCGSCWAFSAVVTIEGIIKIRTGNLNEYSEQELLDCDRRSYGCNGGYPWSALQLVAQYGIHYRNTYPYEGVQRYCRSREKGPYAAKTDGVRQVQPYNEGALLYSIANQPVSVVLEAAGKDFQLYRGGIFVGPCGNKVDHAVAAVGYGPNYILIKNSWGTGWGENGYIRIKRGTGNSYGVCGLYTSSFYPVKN

Proteus mirabilis = experiment: Inhibition of Proteus mirabilis 543 urease at pH 5.5 assessed as reduction in ammonia production using urea as substrate followed by substrate addition by NaOH-hypochlorite method; conditions: TDE = time-dependent effect
BALB/3T3 = experiment: Cytotoxicity against mouse BALB/3T3 cells assessed as reduction in cell proliferation after 72 hrs by SRB assay; assay type: cell-based; conditions: balb/3t3, 72 h
Outline: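 Mouse BALB/3T3 fibroblasts were scored by SRB assay, with cytotoxicity given as LC50 values.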

Papain (Carica papaya) [12] = target: T1, Papain (Carica papaya); experiment: Inhibition of Carica papaya papain at 0.1 to 1 mM using BzArgOEt as substrate measured for 30 mins

Row | inhibition (Papain (Carica papaya) [11]) | Structure (SMILES) | pKi [1] | TDI (Sporosarcina pasteurii [2]) | mode of inhibition (Sporosarcina pasteurii [3]) | Activity (Sporosarcina pasteurii [4]) | pIC50 [5] | pIC50 [6] | pKi [7] | pKi [8] | Drug metabolism [9] | K [10] | log K [10] | inhibition (Proteus mirabilis) | LC50 (BALB/3T3) | inhibition (Papain (Carica papaya) [12])
1 | inactive | O=C(O)/C=C/c1ccccc1 [CINNAMIC ACID] | 4.67 | Active | Active | 40.3% | 3.31 | 3.90 | 3.23 | 4.64 | Metabolite not detected | < 1.67e-06 M⁻¹ s⁻¹ | > -4 | Tde |  | 
2 |  | O=C(O)C#CC(=O)O | 7.37 | Active | Active | 10.9% | 3.49 | 4.05 | 5.40 | 7.26 |  | 0.000122 M⁻¹ s⁻¹ | -2.14 | Tde | Non-Toxic | inactive
3 |  | O=C(O)/C=C/C(=O)O [FUMARIC ACID] | 4.44 | Active | Active | 39.7% | 3.74 | 4.18 | 3.36 | 4.43 |  | 5e-05 M⁻¹ s⁻¹ | -2.52 | Tde | Non-Toxic | inactive
